Assay results reported in ChEMBL document CHEMBL5252516, “Linker Modification Strategies To Control the Prostate-Specific Membrane Antigen (PSMA)-Targeting and Pharmacokinetic Properties of DOTA-Conjugated PSMA Inhibitors” (J Med Chem, 2016).

Assays:
[1] = Drug uptake in iv dosed BALB/c athymic nude mouse kidney xenografted with human LNCaP cells treated with 68Ga-labeled compound measured after 1 hr by microPET imaging analysis; type: ADME, organism-based; conditions: in vivo
In short: (§1)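 Male BALB/c nu/nu mice, 6–8 weeks old, with subcutaneous LNCaP xenografts (6 × 10^6 cells in 50% Matrigel, right trunk) of about 1 cm. Tail-vein injection of 68Ga-labelled compound (~30 MBq, 0.5 nmol) under sevoflurane. Dynamic µPET: 60 min emission scan, then 100–120 min scan. SUVmean for tumor, muscle and kidney at 1 h; tumor/muscle ratio. One animal per compound.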

[2] = Distribution coefficient, logD of the compound at pH 7.4 in n-octanol/0.1 M HEPES by shake flask method; type: physicochemical
In short: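 Radiolabelled compound shaken to equilibrium in n-octanol / 0.1 M HEPES pH 7.4. Aliquots of both phases gamma-counted and logD calculated from the phase ratio. Mean ± SD.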

[3] = Retention time of the compound by HPLC; type: physicochemical
[4] = Drug uptake in iv dosed BALB/c athymic nude mouse tumor xenografted with human LNCaP cells treated with 68Ga-labeled compound measured upto 120 mins by microPET imaging analysis; type: ADME, organism-based; conditions: in vivo, 2 h; in short: as §1
[5] = Ratio of drug uptake in tumor to muscle in iv dosed BALB/c athymic nude mouse xenografted with human LNCaP cells treated with 68Ga-labeled compound measured after 1 hr by microPET imaging analysis; type: ADME, organism-based; conditions: in vivo; in short: as §1
[6] = Drug uptake in iv dosed BALB/c athymic nude mouse muscle xenografted with human LNCaP cells treated with 68Ga-labeled compound measured after 1 hr by microPET imaging analysis; type: ADME, organism-based; conditions: in vivo; in short: as §1
[7] = target: T1, Glutamate carboxypeptidase 2 (Homo sapiens, UniProt Q04609); assay: Inhibition of PSMA in human LNCaP cells assessed as cell surface binding per 10^6 cells using 177Lu-labeled compound after 45 mins by gamma counting analysis; type: cell-based
In short: (§2)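 LNCaP cells (10^5/well) seeded on poly-L-lysine 24 h before. Incubated 45 min at 37 °C with 32 nM 177Lu-labelled compound (25 GBq/µmol) in Opti-MEM, with or without 500 µM 2-PMPA as blocker. Four ice-cold PBS washes, surface fraction stripped with 50 mM glycine pH 2.8, internalized fraction released by 0.3 M NaOH lysis. Both fractions gamma-counted, specific values given as %IA/10^6 cells. Triplicate.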
Target sequence in this assay (Q04609 whole entry, looked up): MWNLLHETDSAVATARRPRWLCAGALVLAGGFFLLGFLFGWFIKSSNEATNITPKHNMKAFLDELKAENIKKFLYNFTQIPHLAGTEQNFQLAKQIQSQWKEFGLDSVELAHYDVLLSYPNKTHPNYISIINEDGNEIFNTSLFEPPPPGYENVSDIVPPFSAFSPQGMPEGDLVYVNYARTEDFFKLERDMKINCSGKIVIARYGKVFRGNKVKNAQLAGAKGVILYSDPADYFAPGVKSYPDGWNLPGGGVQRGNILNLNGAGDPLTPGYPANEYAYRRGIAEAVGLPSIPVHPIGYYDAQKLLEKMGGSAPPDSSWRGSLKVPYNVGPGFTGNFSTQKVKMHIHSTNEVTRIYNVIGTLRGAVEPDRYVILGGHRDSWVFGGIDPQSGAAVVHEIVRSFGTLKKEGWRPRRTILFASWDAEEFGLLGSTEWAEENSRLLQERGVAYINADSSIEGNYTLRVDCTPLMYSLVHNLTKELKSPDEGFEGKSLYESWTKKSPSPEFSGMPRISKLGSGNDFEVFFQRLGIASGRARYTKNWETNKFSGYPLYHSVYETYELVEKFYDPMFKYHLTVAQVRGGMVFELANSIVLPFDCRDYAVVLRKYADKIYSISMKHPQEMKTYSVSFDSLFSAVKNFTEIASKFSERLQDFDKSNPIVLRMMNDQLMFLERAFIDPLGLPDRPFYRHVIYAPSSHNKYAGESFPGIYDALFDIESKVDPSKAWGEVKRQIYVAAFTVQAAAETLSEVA

[8] = target: T1, Glutamate carboxypeptidase 2; assay: Inhibition of PSMA in human LNCaP cells assessed as specific internalization per 10^6 cells using 177Lu-labeled compound after 45 mins by gamma counting analysis; type: cell-based; in short: as §2
Target sequence in this assay (Q04609 whole entry, looked up): as above

[9] = Binding affinity to human serum protein after 1 hr by gel filtration method; type: ADME
[10] = Drug uptake in iv dosed BALB/c athymic nude mouse tumor xenografted with human LNCaP cells treated with 68Ga-labeled compound measured after 1 hr by microPET imaging analysis; type: ADME, organism-based; conditions: in vivo; in short: as §1
[11] = target: T1, Glutamate carboxypeptidase 2; assay: Binding affinity to PSMA in human LNCaP cells after 45 mins in presence of 68Ga-labeled PSMA-10 by gamma counting assay; type: cell-based
Target sequence in this assay (Q04609 whole entry): as the sequence (Q04609 whole entry, looked up) above

| SUV [1] | logD [2] | Retention_time [3] [min] | Drug uptake [4] | Ratio [5] | SUV [6] | specific cell surface binding (% of applied activity per 10^6 cells) [7] [%] | specific internalization (% of added activity per 10^6 cells) [8] [%] | PB [9] | SUV [10] | Ki [11] [nM] | Structure (SMILES) |
| --- | --- | --- | --- | --- | --- | --- | --- | --- | --- | --- | --- |
| 3.63 | -2.1 | 2.32 | Active | 5.2 | 0.1 | 16.8 | 7.17 | Not Active | 0.52 | 1.81 | O=C(O)CC[C@H](NC(=O)N[C@@H](CCCCNC(=O)[C@H](Cc1ccc2ccccc2c1)NC(=O)c1ccc(CNC(=O)CN2CCN(CC(=O)O)CCN(CC(=O)O)CCN(CC(=O)O)CC2)cc1)C(=O)O)C(=O)O |
| 4.16 | -2.06 | 1.95 | Active | 5.4 | 0.11 | 21.4 | 12.5 | Not Active | 0.58 | 0.53 | O=C(O)CC[C@H](NC(=O)N[C@@H](CCCCNC(=O)c1ccc(CNC(=O)c2ccc(CNC(=O)c3ccc(CNC(=O)CN4CCN(CC(=O)O)CCN(CC(=O)O)CCN(CC(=O)O)CC4)cc3)cc2)cc1)C(=O)O)C(=O)O |
| 4.7 | -1.92 | 1.74 | Not Active | 3.8 | 0.08 | 17.7 | 2.11 | Not Active | 0.3 | 15.3 | O=C(O)CC[C@H](NC(=O)N[C@@H](CCCCNC(=O)CCCCCNC(=O)c1ccc(CNC(=O)CN2CCN(CC(=O)O)CCN(CC(=O)O)CCN(CC(=O)O)CC2)cc1)C(=O)O)C(=O)O |
